Here are results for two compounds from ChEMBL document CHEMBL1139367, “A novel histone acetyltransferase inhibitor modulating Gcn5 network: cyclopentylidene-[4-(4'-chlorophenyl)thiazol-2-yl)hydrazone” (2009).

Active and inactive are the calls of the source. No cut-off for these calls is given here.

Assay [1] addresses Histone acetyltransferase KAT2A (Homo sapiens) (UniProt Q92830). The experiment in a line: Inhibition of human recombinant Gcn5 assessed as reduction in acetylated histone H3 level at 0.2 mM by Western blot analysis in presence of histone H3. A digest of the protocol: (§1)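 Tube reaction of human recombinant Gcn5 (50 ng) with 1 mM acetyl-CoA and histone H3 (100 or 200 ng). Buffer: 50 mM Tris-HCl pH 8.0, 0.1 mM EDTA, 50 mM KCl, 1 mM DTT, 5% glycerol. Incubated 1 h at 28 °C with or without compound, then 15% SDS-PAGE and blotting. Blots were probed serially with anti-acetyl-lysine and anti-acetyl-H3 antibodies.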

The target is the same in assay [2]. Put plainly: Inhibition of human recombinant Gcn5 assessed as reduction in acetylated histone H3 level at 0.2 mM by Western blot analysis. A digest of the protocol: as §1
Assay [3] has as its system Saccharomyces cerevisiae. Put plainly: Growth inhibition of Saccharomyces cerevisiae gcn5delta mutant at 0.2 to 1 mM after 48 hrs at 28 degC by growth spot assay. The format is functional, organism-based. The method, boiled down: (§2)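 Exponentially growing yeast cells at 0.2 OD/mL were serially diluted 1/5. They were spotted on solid YEPD (2% agar) containing 1% DMSO, with compound added from a 100 mM DMSO stock at increasing concentrations. Plates were incubated at 28 °C. Each mutant was compared with its isogenic wild type (S288c, YMK986 or SB819).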

For assay [4], the target named is Histone acetyltransferase KAT2A (Homo sapiens) (UniProt Q92830). Put plainly: Inhibition of human recombinant Gcn5 assessed as reduction in acetylated histone H3 level at 0.8 mM by Western blot analysis in presence of increased concentration of acetyl-CoA. For orientation: A western blot detects proteins with antibodies after separation by electrophoresis.
Assay [5] has as its system Saccharomyces cerevisiae. Put plainly: Inhibition of global histone H3 acetylation in Saccharomyces cerevisiae gcn5delta mutant at 0.8 mM after 24 hrs at 28 degC by hybridization assay. The assay is classed as functional, organism-based.
The test system of assay [6] is Saccharomyces cerevisiae. Put plainly: Growth inhibition of wild type wild type Saccharomyces cerevisiae SB819 at 0.2 to 1 mM after 48 hrs at 28 degC by growth spot assay. The assay is classed as functional, organism-based. The method, boiled down:
as §2

Assay [7] deals with Saccharomyces cerevisiae. The experiment in a line: Decrease in global histone H3 acetylation in wild type Saccharomyces cerevisiae S288C at 0.8 mM after 24 hrs at 28 degC by hybridization assay. The format is functional. Set-up: scale not given: the % may be the effect or the level left. A digest of the protocol:
(§3)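 Wild-type S288c yeast grown 24 h at 28 °C in YEPD with 1% DMSO, with or without compound added to the medium. Bulk proteins were extracted by an alkaline protocol, run on 15% SDS-PAGE and blotted. Blots were probed for acetylated H3, H4 and H3-K14Ac, with ECL detection. Signals were normalized to Ada2p and quantified densitometrically.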

Assay [8] has as its target Histone acetyltransferase KAT2A (Homo sapiens) (UniProt Q92830). Put plainly: Inhibition of human recombinant Gcn5 assessed as reduction in acetylated histone H3 level at 0.8 mM by Western blot analysis in presence of 200 ng histone H3. A digest of the protocol: as §1
Assay [9] shares this target. Put plainly: Inhibition of human recombinant Gcn5 assessed as reduction in acetylated histone H3 level at 0.8 mM by Western blot analysis. The method, boiled down:
as §1

Assay [10] deals with Saccharomyces cerevisiae. The experiment in a line: Reduction of global histone H4 acetylation in wild type Saccharomyces cerevisiae S288C at 0.8 mM after 24 hrs at 28 degC by hybridization assay. The assay is classed as functional, organism-based. A digest of the protocol: as §3
Assay [11] deals with Saccharomyces cerevisiae. The experiment in a line: Inhibition of histone H3 acetylation at H3-AcK14 site in wild type Saccharomyces cerevisiae S288C at 0.8 mM after 24 hrs at 28 degC by hybridization assay. The assay is classed as functional, organism-based. A digest of the protocol: as §3
The test system of assay [12] is Saccharomyces cerevisiae. Put plainly: Inhibition of histone H3 acetylation at H3-AcK14 site in Saccharomyces cerevisiae gcn5delta mutant at 0.8 mM after 24 hrs at 28 degC by hybridization assay. The assay is classed as functional, organism-based.
Assay [13] concerns Saccharomyces cerevisiae. The experiment in a line: Growth inhibition of Saccharomyces cerevisiae gcn5E173H mutant at 0.2 to 1 mM after 48 hrs at 28 degC by growth spot assay. The format is functional, organism-based. The method, boiled down:
as §2

Assay [14] relates to Saccharomyces cerevisiae. The experiment in a line: Growth inhibition of Saccharomyces cerevisiae SB0-deltabr mutant at 0.2 to 1 mM after 48 hrs at 28 degC by growth spot assay. The assay is classed as functional, organism-based. A digest of the protocol: as §2

Chain of Histone acetyltransferase KAT2A (Homo sapiens) (Q92830 2-837 limits assumed): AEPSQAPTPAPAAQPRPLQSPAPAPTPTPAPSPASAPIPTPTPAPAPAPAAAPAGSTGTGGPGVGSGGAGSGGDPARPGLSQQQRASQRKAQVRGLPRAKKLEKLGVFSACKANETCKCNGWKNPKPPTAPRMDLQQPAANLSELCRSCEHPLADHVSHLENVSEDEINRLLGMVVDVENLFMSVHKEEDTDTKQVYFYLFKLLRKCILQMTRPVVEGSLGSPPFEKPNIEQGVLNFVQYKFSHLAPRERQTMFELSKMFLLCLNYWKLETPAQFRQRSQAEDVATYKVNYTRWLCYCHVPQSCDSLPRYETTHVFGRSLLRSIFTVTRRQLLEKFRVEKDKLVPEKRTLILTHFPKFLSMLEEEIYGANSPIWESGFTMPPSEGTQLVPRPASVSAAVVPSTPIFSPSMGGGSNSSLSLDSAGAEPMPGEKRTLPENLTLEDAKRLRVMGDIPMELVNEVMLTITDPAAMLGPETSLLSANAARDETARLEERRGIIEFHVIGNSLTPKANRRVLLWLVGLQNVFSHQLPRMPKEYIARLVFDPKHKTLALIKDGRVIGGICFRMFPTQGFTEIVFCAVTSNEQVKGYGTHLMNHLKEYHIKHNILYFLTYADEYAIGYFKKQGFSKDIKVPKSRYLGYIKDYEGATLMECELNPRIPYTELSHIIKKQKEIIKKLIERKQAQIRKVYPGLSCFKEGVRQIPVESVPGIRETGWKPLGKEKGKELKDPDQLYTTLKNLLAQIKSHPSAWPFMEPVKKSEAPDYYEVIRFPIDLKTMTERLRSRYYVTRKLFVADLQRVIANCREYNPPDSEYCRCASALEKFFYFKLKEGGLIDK

As to `C=CC/C=C\C/C=C\CCCCCCCc1cccc(O)c1C(=O)O`, the result in assay [1] and in assay [2] was Active.

Turning to `Clc1ccc(-c2csc(NN=C3CCCC3)n2)cc1`, the result (in the assay on Saccharomyces cerevisiae [3]; in [4]; in the assay on Saccharomyces cerevisiae [5]; in assay [9]; in the assay with Saccharomyces cerevisiae [11]; in the assay with Saccharomyces cerevisiae [12]) was Active. The outcome with Saccharomyces cerevisiae [13] was Active. Further, the outcome (with Saccharomyces cerevisiae [6]; in [8]; with Saccharomyces cerevisiae [10]; with Saccharomyces cerevisiae [14]) was inactive. The compound further came in with an Activity with Saccharomyces cerevisiae [7] of 30%.
